Experimental data from ChEMBL document CHEMBL4513216, “Probing the Open Global Health Chemical Diversity Library for Multistage-Active Starting Points for Next-Generation Antimalarials” (ACS Infect Dis, 2020).

Assay: Toxicity liver stage against HepG2, at 10uM
Format: cell-based
Set-up: test concentration 10 uM, cell line HepG2-A16-CD81EGFP
Conditions: human, HepG2-A16-CD81EGFP cells; read-out: INHIBITION
In short: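 Uninfected HepG2-A16-CD81EGFP cells, 3 × 10^3 per well, 1536-well, plated on prespotted compound at 10 μM final, parasite-free screening media added to match infected plates; puromycin 10 μM positive, DMSO 0.5% negative; run in parallel with 48 h PbLuc assay at 37 °C, 5% CO2; viability by CellTiter-Glo luminescence, normalized to controls.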

Structure (SMILES) | cytotoxicity at 10 µM [%]
O=C(NC[C@H]1Cn2c(-c3ccccc3)cnc2CO1)C1CCOCC1 | -0.869
F[C@@H]1CN(C2CCC2)C[C@@H]1OCc1nc2ncccc2[nH]1 | -6.66
CCCC1CN(CCOc2ccccc2)C(=O)c2cccnc2O1 (centres undefined) | -6.77
COc1ccc(C(=O)N2CC[C@@]3(O)CCCC[C@H]3C2)cc1OC | -43.4
CC(C)c1sc(Cl)nc1C(=O)N1CCN(c2ccccn2)CC1 | -43.8
CC1CCN(c2cc(NC(=O)C3CC3)ncn2)CC1 | -8.67
COCCNC(=O)NCc1cc(-c2cccs2)n(C2CCCC2)n1 | -10.5
CCc1ccc(CN2CCC3(CCCN(C(=O)N(C)C)C3)C2)o1 (centres undefined) | 7.07
Cc1noc([C@]23COC[C@H]2CN(S(=O)(=O)N(C)C)C3)n1 | 10.9
O=S(=O)(C1CC1)N1CC[C@]2(C[C@H](OCC3CCOCC3)CO2)C1 | 8.64
Cc1noc(C2CCC3(CCN(C(=O)c4cnn(C)c4)CC3)O2)n1 (centres undefined) | 8.77
CCS(=O)(=O)N1CCC2(CC(=O)N(c3cncnc3)C2)C1 (centres undefined) | -0.298
COC[C@H]1CNC(=O)[C@@H]2CCN(Cc3cccc(C)n3)CC[C@H]12 | 16.7
Cc1nnc(N2C[C@H](OCCCn3cccn3)[C@H]3OCCC[C@H]32)s1 | 13.8
Cc1occc1C(=O)N1C[C@@H]2CCCO[C@@H]2[C@H](N(C)Cc2ccco2)C1 | 6.67
Cn1cc(C[C@H]2[C@@H](O)CCN2C(=O)C2CCC2)cn1 | -7.44
CSc1nc2cc(C)n(CC(=O)NC(C)C)c2c(=O)n1CC(C)C | -4.1
CNc1oc(-c2ccc(OC)c(S(=O)(=O)N3CCCCC3)c2)nc1C#N | 10.4
Cc1nn(C)c2c(N3CCN(C(=O)C4CCCCC4)CC3)ncnc12 | 12.3
Cc1cc(C)n(CCNc2ncnc3c2NC(=O)CN3)n1 | 6.61
Cn1nc(C2CNCCO2)cc1CCOc1ccc(C(F)(F)F)cc1 (centres undefined) | -7.54
CC1Cc2ccccc2N1C(=O)Cn1nc(-c2cccs2)ccc1=O (centres undefined) | -9.08

Structure (SMILES) | cytotoxicity at 10 µM [%]
CC(C)c1nccn1-c1cncc(C2CCCN(C3CCCCC3)C2)n1 (centres undefined) | -9.97
Cc1cc(C(=O)Nc2ccc3c(c2)N(C)CCN(C)C3)on1 | 7.34
COc1c(CNCCc2c[nH]c3cc(F)ccc23)c(C(C)C)nn1C | 4.64
CCOc1cccc(NC(=O)c2cc(C)on2)n1 | -2.14
CCN(C)C(=O)c1cccc(C(=O)N(C)Cc2cccc(O)c2)c1 | 11.7
c1ccc2c(c1)OCCC2NCc1ccc(N2CCOCC2)cc1 (centres undefined) | -13.7
CCC1CN(C)c2ccccc2CN1C(=O)CCn1cncn1 (centres undefined) | -1.87
CN(C)C(CNC(=O)OCC(F)(F)F)c1ccsc1 (centres undefined) | -44.4
CCN(Cc1cccs1)S(=O)(=O)N(C)C(C)C | -49
COc1ccc(Oc2ncccc2NC(=O)N2CCOC(C)C2)cc1 (centres undefined) | 2.65
COc1ccc2c(c1)NC(=O)C2OC(=O)CC(C)(C)C (centres undefined) | 2.41
Cc1noc(C)c1C(=O)NCc1cc[nH]n1 | 9.31
CCC(=O)NCC(=O)Nc1c(C)cnn1Cc1cc(F)ccc1F | -2.59
NC(=O)C1CCCN1Cc1cccc(NC(=O)c2ccc(Cl)cc2F)c1 (centres undefined) | 18.6
O=C(C(CNCc1ccco1)c1ccccc1)N1CCOCC1 (centres undefined) | -2.1
N#Cc1cccc(OCCN2CCCC2C(=O)Nc2nccs2)c1 (centres undefined) | 2.94
CC(C)(C)c1nnc(CN(Cc2cccs2)CC2CCCO2)o1 (centres undefined) | 15.8
Oc1ccc(N2CCN(Cc3ccc(F)cc3Br)CC2)cc1 | -13.2
Oc1ccc(N(CCc2ccccc2)CCn2cncn2)cc1 | 4.21
COCc1cccc(NC(C(N)=O)c2ccc(Br)cc2)c1 (centres undefined) | 2.94
Cc1noc(C)c1CS(=O)(=O)CC(=O)N(C)Cc1cccc(F)c1 | -8.1
Cc1cc(C(=O)NS(=O)(=O)Cc2ccon2)c(C)o1 | 4.42

Structure (SMILES) | cytotoxicity at 10 µM [%]
CC(C)N(Cc1ccc(C#N)cc1)C(=O)Nc1ccncc1 | 3.9
COCCc1noc(CN(C)c2nccc(C)n2)n1 | 9.34
O=C(c1ccc2c(c1)[nH]c(=O)n2C1CCCC1)N1CC(O)C1 | -53.5
CC(C)CC(C#N)NC(=O)c1ccc(Oc2cccnc2)cc1 (centres undefined) | -11.4
CN1CCCC(NC(=O)c2ccc(C(=O)c3cc[nH]c3)cc2)C1 (centres undefined) | 11.9
COc1ccc(CNC(C)c2cccc(Cl)c2)c(OC)c1OC (centres undefined) | 14
CCOCC1CN(CC2CCC2)Cc2nnn(CC3CC3)c21 (centres undefined) | 12.7
Cc1ncoc1C(=O)N1C[C@H]2CCC[C@@]2(COCC2CCOCC2)C1 | 0.23
Cc1ccc(CN(C)Cc2nc3ccc(F)cc3[nH]2)cn1 | -5.16
CCCc1nnc(N2CCN(c3ccccc3F)CC2)o1 | 5.85
CC(NC(=O)C1CCN(C(=O)C2CC2)CC1)c1nncn1C(C)C (centres undefined) | 1.33
O=C(NCc1csc2ccc(Cl)cc12)c1cc2n(n1)CCNC2 | -0.699
CN(C)Cc1cc(-c2nccn2CCn2cccn2)ccc1O | -50.5
Cc1nnc(NC(=O)N2CCCCC2CCO)s1 (centres undefined) | -43.2
CSCCC(=O)N1CCC(c2nccn2CCN(C)C)CC1 | -4.17
CN(C)C(=O)N1CCCC(C(=O)N(C)Cc2cnc(N)nc2)C1 (centres undefined) | -2.81
Cc1cc(C)n(CC(=O)N2CCCCC2CCN2CCCC2=O)c(=O)n1 (centres undefined) | 5.09
CC(C)(C)C(=O)N1CCC(n2cc(C3(O)CCCC3)nn2)CC1 | 3.15
Cc1c(C(C)NC(=O)Nc2ccc(F)cc2F)cnn1C (centres undefined) | -46.2
Cc1ccnn1CCC(=O)N1CCOC(CCc2ccccc2)C1 (centres undefined) | -51.1
O=C1NCC2(CCCN(Cc3ccccc3OCCO)C2)O1 (centres undefined) | -39.2
COCc1nnc(C(=O)N2CCCC(O)C2)o1 (centres undefined) | 1.31

Structure (SMILES) | cytotoxicity at 10 µM [%]
CCc1cc(CN(C)C(=O)CN2CC3(CCNCC3)OC2=O)on1 | 0.394
CC(C(=O)O)N1CCc2onc(-c3ccc(F)c(F)c3)c2C1 (centres undefined) | 14.9
O=C(c1cc(Cn2ccc3ccccc32)[nH]n1)N1CCC[C@H]1CO | -1.99
N[C@H]1CN(S(=O)(=O)N2CCCC2)C[C@@H]1c1ccccc1 | 6.86
CCN(C)Cc1cnc(S(=O)(=O)CC)n1CCOC | 4.38
Cc1cc(C)n(CC2CN(CC(=O)Nc3ccncc3)CCO2)n1 (centres undefined) | -3.18
Cc1cnn(C2CCCN(C(=O)c3ccc(C(N)=O)cn3)C2)c1 (centres undefined) | -7.35
Cc1cc(CN2CCN(C(=O)NCc3c(C)noc3C)CC2)on1 | 0.386
CC(C)(C)NC(=O)NC(=O)CN1C=Nc2ccccc2S1(=O)=O | -8.68
CN(Cc1cccc(C#N)c1)Cc1nc2c(cnn2C)c(=O)[nH]1 | -8.7
CC(C)(C)c1nc(CN2CCOC(Cn3cncn3)C2)cs1 (centres undefined) | -7.2
CN(C)C(=O)CCS(=O)(=O)Cc1cc(Cl)c2c(c1)OCO2 | -5.09
Cc1ccc(C(=O)NS(=O)(=O)c2ccccc2Br)c(=O)[nH]1 | -0.704
Cc1nc(C2CCCN2CC(=O)NCCc2ccc(Cl)cc2)no1 (centres undefined) | 8.52
Cc1cc(CNC(=O)N(Cc2ccc(F)cc2F)C2CC2)no1 | -18.5
COc1ccc2cc(C(=O)N3CCCC(n4ccnc4C)C3)[nH]c2c1 (centres undefined) | -9.74
CCN1CCN(C2CCN(Cc3nc(C)c(C)o3)CC2)C1=O | -9.92
Cc1nc(CN2CCCC(NCCOc3ccccc3C#N)C2)no1 (centres undefined) | -1.13
O=C(NCCNC(=O)c1scnc1Cl)c1ccccc1Cl | -0.524
O=C(NCCc1coc(-c2ccccc2)n1)NC1CC1 | -18.5
CNS(=O)(=O)Cc1ccc(CNc2cncc(-n3cccn3)n2)cc1 | -4.66
CN(Cc1ccsc1)C(=O)c1cccc(NS(C)(=O)=O)c1 | -5.72

Structure (SMILES) | cytotoxicity at 10 µM [%]
CC(NC(=O)NCCCN(C)C)c1ccc2c(c1)CCC(=O)N2 (centres undefined) | -8.03
CCc1c(C(=O)N2CCCN(C(C)=O)CC2)cnn1C(C)(C)C | -3.93
CCC(C)(C)NC(=O)C1CC(=O)N(CC2CC2)C1 (centres undefined) | -4.72
Cc1ncsc1C(=O)NC1CCN(Cc2cccnc2)CC1 | -7.49
CC(C)c1cc(NC(=O)CN2CCc3c(nc(C(C)C)n3C)C2)on1 | -12.3
CCC(O)CN1CCN(C(=O)Cc2cc(Cl)ccc2OC)CC1 (centres undefined) | -10.4
Cc1nc(C)n(CC2CCCN2Cc2ccn(-c3ccccc3)n2)n1 (centres undefined) | -5.01
Cc1ccc(CN2Cc3ccccc3OC3(CCC(CO)CC3)C2)o1 (centres undefined) | -13.7
CNCC1CCC(c2cc(CN(C)S(=O)(=O)N(C)C)n(C)n2)CC1 (centres undefined) | -1.33
O=C(NC1CC1)[C@H]1C[C@@H]2CCN(CCc3ccccc3)C[C@H]2O1 | 6.46
COCCNC(=O)[C@H]1CN(Cc2cccs2)C[C@H]2OCC[C@@H]12 | 4
c1cc(CNCc2ccnc(N3CCCC3)c2)c2c(c1)OCCO2 | 3.64
Cc1cccc(N2CCOCC3(C2)CN(c2cnn(C)c2)C(=O)CO3)n1 (centres undefined) | -0.136
c1cncc(COCC2CC[C@H]3[C@H]2OCCN3Cc2ccoc2)c1 (some centres undefined) | 1.2
COc1ccc(CN2CCOC3(CCCN(c4cnccn4)C3)C2)cc1 (centres undefined) | 10.5
CC(C)N1[C@H](CN(C)C)C[C@@H]2CN(c3ncc(F)cn3)CC[C@@H]21 | 11.7
c1cncc(O[C@@H]2CC[C@H]3[C@H]2OCCN3C2CCCC2)c1 | 1.76
O=C1NC(c2ccccc2)=N[C@@]12CC[C@@H]1CN(CC3CC3)C[C@@H]12 | 9.79
CNC(=O)CN1CCOCC2(CN(CCC(F)(F)F)CCO2)C1 (centres undefined) | 3.59
COCCN1C[C@@H]2[C@@H](OC)CCN(Cc3ccncc3)[C@@H]2C1 | 5.16
CC(C)=CCN1C[C@@H]2CC[C@H]1CN(S(=O)(=O)c1cccnc1)C2 | 3.26
